Compound activity (PubChem)
bovine MsrA act = bovine MsrA enzyme activators, primary screen, biochemical, absorbance, HTS; purified bovine MsrA, absorbance read-out; activation, % at 10.6 µM; actives 0.3% (n = 360,000); in the data active means activation above about 7.5%;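 further: 0% = vehicle and 100% = reference activator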
MsrA inh = bovine MsrA enzyme inhibitors, primary screen, biochemical, absorbance, HTS | purified bovine MsrA, absorbance read-out | AID 651718, 2012 | actives 0.75% (n = 360,000) | inhibition, % at 15.5 µM; in the data active means inhibition above about 4.5%;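 further: 0% = vehicle wells with enzyme and 100% = reference inhibitor wells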
ASAP1 inh = inhibitors of human ASAP1 ArfGAP activity, primary screen, biochemical, fluorescence polarization. inhibition, % at 16.5 µM. ASAP1-stimulated ARF1 GTP hydrolysis, GDP FP detection. actives 0.19% (n = 360,000); in the data active means inhibition above about 25%;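 further: 0% = vehicle with enzyme and substrate and 100% = no enzyme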
Rev-erbA mod = modulators of Rev-erb alpha DNA binding, primary screen, biochemical, FITC-DNA, fluorescence polarization, uHTS | Nuclear receptor subfamily 1 group D member 1 (Homo sapiens), P20393 | Rev-erbα–FITC-DNA binding, 90 min | activity, % at 10 µM | actives 0.79% (n = 370,000) | AID 1259318, 2017;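 active means activity above about 14%, limit read from the data; passing the limit was not always enough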;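 further: 0% = DMSO wells with 35 nM protein and 100% = DMSO wells with 750 nM protein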
Target sequence (P20393 whole entry, looked up): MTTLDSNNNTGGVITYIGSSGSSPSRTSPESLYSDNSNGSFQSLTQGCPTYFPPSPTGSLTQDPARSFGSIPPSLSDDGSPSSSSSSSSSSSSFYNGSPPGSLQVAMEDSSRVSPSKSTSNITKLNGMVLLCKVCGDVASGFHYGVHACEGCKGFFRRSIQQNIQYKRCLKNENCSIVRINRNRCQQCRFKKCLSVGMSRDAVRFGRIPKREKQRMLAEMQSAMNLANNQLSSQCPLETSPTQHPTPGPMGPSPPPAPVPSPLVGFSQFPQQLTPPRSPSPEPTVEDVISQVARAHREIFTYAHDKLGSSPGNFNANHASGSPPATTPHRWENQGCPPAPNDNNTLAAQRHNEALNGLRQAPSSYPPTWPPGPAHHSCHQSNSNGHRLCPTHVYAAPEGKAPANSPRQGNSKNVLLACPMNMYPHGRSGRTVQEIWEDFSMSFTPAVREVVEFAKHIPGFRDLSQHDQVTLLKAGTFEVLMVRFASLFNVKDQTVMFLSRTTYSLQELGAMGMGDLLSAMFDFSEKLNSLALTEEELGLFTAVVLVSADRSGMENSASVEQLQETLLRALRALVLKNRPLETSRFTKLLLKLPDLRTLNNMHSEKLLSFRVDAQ
ARFGAP1 inhibitor = inhibitors of rat ARFGAP1 GAP activity, primary screen, biochemical, fluorescence polarization, GDP tracer | ADP-ribosylation factor GTPase-activating protein 1 (Rattus norvegicus), Q62848 | Arfgap1-stimulated ARF1 GTP hydrolysis, GDP FP detection | inhibition, % at 16.5 µM | actives 0.26% (n = 360,000) | AID 651572, 2012;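 active means inhibition above a per-plate limit, mean inhibition of low control wells plus 3 SD, cut at about 25% in these data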;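 further: 0% = DMSO wells with enzyme and 100% = wells lacking Arfgap1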
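Material: rat Arfgap1 GAP domain (His6, aa 1-136), purified enzyme. Also added: human ARF1(Δ1-17)-GTP substrate. Compound dosing: 16.5 µM single point, 1.26% DMSO. Timing: enzyme reaction 120 min at 25 °C after 20 min preincubation. Signal: GDP detection by fluorescence polarization. Read-out basis: percent inhibition of GAP-stimulated GDP formation, scaled between DMSO and no-Arfgap1 medians.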
HGIII-sPLA2 inh = human group III sPLA2 inhibitors, primary screen, biochemical, QFRET, BODIPY PC-A2 liposome substrate | actives 0.56% (n = 370,000) | Group 3 secretory phospholipase A2 (Homo sapiens), Q9NZ20 | inhibition, % at 12.2 µM | QFRET BODIPY PC-A2 liposome hydrolysis, fluorescence;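 active means inhibition above mean plus 3 SD of compounds lying within the high and low control bounds, cut at about 19% in these data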;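 further: 0% = median of test compound wells and 100% = no enzyme DMSO wells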
ARFGAP1 inh conf = ARFGAP1 inhibitor hit confirmation, biochemical, fluorescence polarization, triplicate | shares compounds with ARFGAP1 inhibitor | actives 30% (n = 890) | AID 651608, 2012 | ARFGAP1-stimulated ARF1 GTP hydrolysis, GDP tracer FP | inhibition, % at 16.5 µM;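 active means average inhibition over triplicates above the hit cutoff set in the earlier primary screen, cut at about 25% in these data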;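 further: 0% = Arfgap1 plus ARF1-GTP with DMSO and 100% = wells lacking Arfgap1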
Starred values were filed as active, the others as inactive; x = no result shown. Only some compounds are listed: those with a hit (about 2.7% of all), similar ones and a draw of the others.

SMILES | bovine MsrA act | MsrA inh | ASAP1 inh | Rev-erbA mod | ARFGAP1 inhibitor | HGIII-sPLA2 inh | ARFGAP1 inh conf
O=C(N=C1N(Cc2ccccc2)C[C@]2(C=C3CCCCC3n3c(=O)n(-c4ccccc4)c(=O)n32)N1C(=O)OCc1ccccc1)c1ccccc1 (some centres undefined) | x | x | x | 8 | x | 7 | x
O=C(CN(C(=O)c1csnn1)c1ccccc1F)NCc1ccc2c(c1)OCO2 | -1 | -1 | 4 | 5 | 25* | -4 | 4
CNC(C)C(=O)NC(C(=O)NC(C)C(=O)Nc1cccc2ccccc12)C(C)C (centres undefined) | -1 | 0 | 7 | 2 | 9 | 10 | x
COc1ccc(-c2cc(C(=O)Nc3cccc(S(=O)(=O)NCc4ccco4)c3)c3ccccc3n2)cc1OC | -3 | 3 | 19 | 4 | 26* | -27 | 22
Cc1ccc(-n2c(SCC(=O)NN=Cc3c[nH]c4ccccc34)nnc2-c2ccccc2)cc1 | x | x | x | 1 | x | -3 | x
COc1cccc(OC)c1C(=O)Nc1ccc(S(=O)(=O)Nc2ncccn2)cc1 | -7 | -1 | 6 | -2 | 28* | 4 | 9
CS(=O)(=O)c1ccc2nc(NC(=O)C3=NN(c4ccccc4)C(=O)CC3)sc2c1 | 2 | 2 | -14 | 2 | -5 | 7 | x
C=CCNc1nc(NCCOC)c2sc(-c3ccccc3)cc2n1 | -3 | 1 | 0 | 5 | 28* | -10 | 40*
COc1cc(-n2c(C)nc3cc(C(=O)N4CCCN(C(C)=O)CC4)ccc32)cc(OC)c1OC | x | x | x | 6 | x | 12 | x
CC(=O)c1c(C)nc(Nc2nc3ccccc3s2)nc1C | -2 | 0 | -10 | 11 | 25* | 9 | -1
O=C(CCCNC(=O)/C(=C/c1ccccc1F)NC(=O)c1ccccc1)OCc1ccccc1 | -1 | 0 | -5 | -2 | 27* | -10 | 4
CCOC(=O)[C@@H](NC(=O)/C=C/[C@H]1O[C@@H](n2ccc(=O)[nH]c2=O)[C@H](O)[C@@H]1O)C(C)C | -4 | 0 | 8 | -7 | -3 | 10 | x
COc1ccc(Cl)cc1NC(=O)c1nnn(CC(=O)Nc2ccc3c(c2)OCO3)c1N | -7 | 0 | 18 | -8 | 94* | 2 | 132*
COc1ccc(/C=N/Nc2ncnc(Cl)c2N)cc1OC | -2 | 3 | 12 | 2 | 6 | 3 | x
Cc1cc(NS(=O)(=O)c2ccc(NS(=O)(=O)c3ccc(Br)cc3)cc2)no1 | -3 | -1 | 0 | 1 | 27* | -23 | -4
CCNC(=O)NC(=O)C(C)Sc1nc2cc(C(=O)OC)ccc2c(=O)n1-c1ccccc1 (centres undefined) | -4 | -1 | -1 | -3 | 27* | 12 | 6
CCOC(=O)C1CC(=O)c2cc(OC)c(OC)cc2C1 (centres undefined) | -1 | 1 | -13 | 2 | 7 | 4 | x
COc1cc(NC(=O)c2cc3ccccc3o2)ccc1NC(=O)c1ccco1 | -2 | 0 | -1 | -12 | 27* | 2 | 11
Cc1ccc(S(=O)(=O)N2C[C@H]3C(=O)C[C@@H](c4ccccc4)N(S(=O)(=O)c4ccc(C)cc4)[C@H]3C[C@H]2c2ccc(Cl)cc2)cc1 | 0 | 0 | 9 | -3 | -6 | -7 | x
CC(=O)Nc1ccc(N2C(=O)CC(N3CCSCC3)C2=O)cc1 (centres undefined) | -10 | -2 | -1 | -1 | 25* | -1 | 2
O=C(NN=C/C=C/c1ccco1)c1cc(-c2ccc(Cl)cc2)n[nH]1 | x | x | x | 1 | x | 14 | x
Cc1ccc(C(=O)N[C@@H](C)CN2C3=NC[C@H](C(C)C)N3C[C@H]2Cc2ccc(O)cc2)cc1Br | -2 | -1 | -2 | -3 | 26* | -14 | 10
Oc1ccc2ccccc2c1 | x | x | x | -1 | x | x | x
O=C(Cc1cccs1)N[C@H]1C(=O)N2C(C(=O)O)=C(C[n+]3ccccc3)CSC12 (some centres undefined) | x | x | x | -1 | x | x | x
O=C(O)c1cc(-c2cccc([N+](=O)[O-])c2)nc2ccccc12 | -2 | 1 | 3 | -2 | -5 | -6 | x
SMILES | bovine MsrA act | MsrA inh | ASAP1 inh | Rev-erbA mod | ARFGAP1 inhibitor | HGIII-sPLA2 inh | ARFGAP1 inh conf
O=C(N[C@@H]1CC[C@@H](CCn2cc(-c3ccccc3)nn2)O[C@@H]1CO)c1cnccn1 | x | 0 | -3 | 1 | 3 | 0 | x
CCOc1ccc2nc(NC(=O)Cn3cnc4c3c(=O)n(C)c(=O)n4C)sc2c1 | -3 | 0 | 12 | -3 | 27* | -5 | 7
CCN(CC)CCNC(=O)c1ccc(NC(=O)c2cn(-c3ccccc3)nc2-c2cccs2)cc1 | -6 | -2 | 14 | -3 | 39* | -23 | 56*
CN1CCCCC1(C)C(=O)NCc1ccc(C(C)(C)C)cc1 (centres undefined) | -4 | -1 | 1 | 2 | -3 | -7 | x
O=C(Cc1ccccc1)NC1(O)C(=O)c2ccccc2C1=O | -2 | -1 | 14 | 3 | 27* | 2 | 9
Nc1ccc(-c2nc3ccc([N+](=O)[O-])cc3[nH]2)cc1 | -10 | 2 | 16 | 7 | 3 | 0 | x
CCOC(=O)Cn1c(=O)cc(C)c2cccc(C)c21 | -1 | 1 | 6 | x | 30* | 10 | 5
Cc1ccccc1/C=C/c1cccc[n+]1C | 1 | 2 | -11 | 0 | 3 | 8 | x
O=C(Nc1nnc(SCC(=O)N2CCOCC2)s1)c1ccccc1Cl | -2 | -1 | -1 | x | -9 | 12 | x
CCCCCCCNC(=O)C1(CC2CC(c3cccc(Br)c3)=NO2)CCN(C(=O)OC(C)(C)C)CC1 (centres undefined) | 3 | 0 | 5 | -4 | 36* | 7 | 1
O=C(Nc1ccc(CN2CCOCC2)cc1)c1ccc(Br)o1 | -10 | 1 | 7 | 0 | 4 | 10 | x
COc1ccc(S(=O)(=O)N2CCN(Cc3cc(OC)c(OC)cc3OC)CC2)cc1 | -3 | 1 | 13 | -4 | 27* | 13 | -11
COc1ccc(-c2cc(NC=O)c3ncc(-c4ccc(C(C)=O)cc4)n3c2)cn1 | -6 | 1 | 21 | -1 | 29* | -8 | 34*
COC(=O)c1ccc(N2CCN(C)CC2)c(NC(=O)COc2ccccc2Cl)c1 | 0 | 0 | 4 | -5 | 27* | 8 | 2
O=C(/C=C/c1ccco1)Nc1ccc(N2CCCC2)cc1 | -1 | 2 | 12 | -34 | 26* | 1 | -1
COC(=O)C1=C(C)N(Cc2cccc(C(F)(F)F)c2)C(=NCC2CC2)NC1c1cccc(C(F)(F)F)c1 (centres undefined) | x | -2 | -2 | 0 | 2 | 0 | x
